# ChEMBL document CHEMBL1151304, “Preparation and cytotoxic effect of ceanothic acid derivatives” (J Nat Prod, 1998)
# How the values were obtained:
# [1] = tested on: HeLa; experiment: Cytotoxicity against human HeLa cells assessed as cell survival after 48 hrs by MTT assay relative to control; assay type: functional; parameters: concentration or dose not given beside the values
# Procedure, shortened: (§1)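 FS-5 foreskin fibroblasts and HeLa cervical carcinoma cells were grown in DMEM with 10% heat-inactivated FCS, antibiotics and glutamine at 37 °C under 5% CO₂. They were seeded at 2 × 10⁴ cells/well and held 24 h, then exposed for 48 h to compound in medium with 2% FCS. MTT (5 mg/mL stock in PBS) went on for 4 h, then SDS/DMF lysis overnight, and A570 was read.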
# [2] = tested on: OVCAR-3; experiment: Cytotoxicity against human OVCAR-3 cells assessed as cell survival after 48 hrs by MTT assay relative to control; assay type: functional; parameters: concentration or dose not given beside the values
# Procedure, shortened: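 OVCAR-3 (human ovarian adenocarcinoma) cells were kept in RPMI 1640 with 10% heat-inactivated FCS, streptomycin, penicillin and 2 mM glutamine at 37 °C under 5% CO₂. They were seeded at 2 × 10⁴ cells/well and grown 24 h. The medium was then swapped for one holding compound and 2% FCS for 48 h. MTT (5 mg/mL stock in PBS) went on for 4 h in serum-free medium, then SDS/DMF lysis overnight, and absorbance was read at 570 nm.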
# [3] = Cytotoxicity against human FS5 cells assessed as cell survival after 48 hrs by MTT assay relative to control; assay type: cell-based; parameters: concentration or dose not given beside the values; settings: read-out: Survival; procedure, shortened: as §1
# [4] = tested on: OVCAR-3; experiment: Cytotoxicity against human OVCAR-3 cells after 48 hrs by MTT assay; assay type: functional, cell-based; settings: OVCAR-3, 48 h
# Procedure, shortened: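 OVCAR-3 ovarian adenocarcinoma cells kept in RPMI 1640 with 10% heat-inactivated FCS, 100 µg/mL streptomycin, 100 IU/mL penicillin, 2 mM glutamine at 37 °C, 5% CO2. Plated at 2 × 10⁴ cells/well and cultured 24 h, then treated 48 h in 2% FCS medium. After washing, MTT incubation 4 h, overnight lysis in 20% SDS/50% DMF, absorbance at 570 nm.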
# [5] = tested on: HeLa; experiment: Cytotoxicity against human HeLa cells after 48 hrs by MTT assay; assay type: functional, cell-based
# Procedure, shortened: (§2)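 FS-5 foreskin fibroblasts and HeLa cervical carcinoma cells grown in DMEM with 10% heat-inactivated FCS, penicillin, streptomycin, glutamine (37 °C, 5% CO2). Seeded at 2 × 10⁴ cells/well and left 24 h, then exposed 48 h to compounds in medium with 2% FCS. Washed, MTT added for 4 h at 37 °C, lysed overnight in SDS/DMF, A570 read.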
# [6] = Cytotoxicity against human FS5 cells after 48 hrs by MTT assay; assay type: cell-based; settings: FS5, 48 h; procedure, shortened: as §2
# [7] = Cytotoxicity against human FS5 cells assessed as cell survival at 10 ug/ml after 48 hrs by MTT assay relative to control; assay type: cell-based; settings: read-out: Survival
# [8] = tested on: HeLa; experiment: Cytotoxicity against human HeLa cells assessed as cell survival at 10 ug/ml after 48 hrs by MTT assay relative to control; assay type: functional; settings: read-out: Survival
# [9] = tested on: OVCAR-3; experiment: Cytotoxicity against human OVCAR-3 cells assessed as cell survival at 10 ug/ml after 48 hrs by MTT assay relative to control; assay type: functional; settings: OVCAR-3, 48 h, read-out: Survival
Compound,Survival [1] [%],Survival [2] [%],viability at 48 h [3] [%],IC50 [4] [µg/mL],IC50 [5] [µg/mL],IC50 [6] [µg/mL],"viability at 48 h, 10 ug/ml [7] [%]",viability at 10 µg/mL [8] [%],viability at 10 µg/mL [9] [%]
C=C(C)[C@@H]1CC[C@]2(C(=O)O)CC[C@]3(C)[C@H](CC[C@@H]4[C@@]5(C)CCC(C)(C)[C@@H]5CC[C@]43C)[C@@H]12,48,55,85,,,,,,
C=C(C)[C@@H]1CC[C@]2(C(=O)O)CC[C@]3(C)[C@H](CC[C@@H]4[C@@]5(C)[C@@H](CO)[C@H](O)C(C)(C)[C@@H]5CC[C@]43C)[C@@H]12,22,25,43,,,,,,
C=C(C)[C@@H]1CC[C@]2(C(=O)O)CC[C@]3(C)[C@H](CC[C@@H]4[C@@]5(C)C(C(=O)O)=CC(C)(C)[C@@H]5CC[C@]43C)[C@@H]12,50,51,87,,,,,,
C=C(C)[C@@H]1CC[C@]2(C(=O)O)CC[C@]3(C)[C@H](CC[C@@H]4[C@@]5(C)C=CC(C)(C)[C@@H]5CC[C@]43C)[C@@H]12,17,0,33,3.5,7.1,22.7,,,
C=C(C)[C@@H]1CC[C@]2(C(=O)O)CC[C@]3(C)[C@H](CC[C@@H]4[C@@]5(C)C[C@H](O)C(C)(C)[C@@H]5CC[C@]43C)[C@@H]12,18,0,67,4.7,9.1,29.6,,,
C=C(C)[C@@H]1CC[C@]2(C(=O)O)CC[C@]3(C)[C@H](CC[C@@H]4[C@@]5(C)CC(=O)C(C)(C)[C@@H]5CC[C@]43C)[C@@H]12,4,0,16,2.8,6.6,11.3,,,
C=C(C)[C@@H]1CC[C@]2(C(=O)O)CC[C@]3(C)[C@H](CC[C@@H]4[C@@]5(C)CC[C@H](O)C(C)(C)[C@@H]5CC[C@]43C)[C@@H]12 [BETULINIC ACID],25,0,39,0.9,0.8,20.7,,,
C=C(C)[C@@H]1CC[C@]2(C(=O)O)CC[C@]3(C)[C@H](CC[C@@H]4[C@@]5(C)[C@@H](C(=O)O)[C@H](O)C(C)(C)[C@@H]5CC[C@]43C)[C@@H]12 [CEANOTHIC ACID],65,68,81,,,,,,
COc1cccc2c1C(=O)c1c(O)c3c(c(O)c1C2=O)C[C@@](O)(C(=O)CO)C[C@@H]3O[C@H]1C[C@H](N)[C@H](O)[C@H](C)O1 [DOXORUBICIN],,,,,,,56,19,21
